# ATG4B inh = ATG4B (human) cysteine protease inhibition; Q9Y4P1; ATG4B cleavage of LC3-PLA2, NBD-HPC fluorescence, 1 h; inhibition, % at 8.33 µM; 0.51% of 340,000 active; AID 504462; in the data active = inhibition above about 40%
# ALR H2O2 inh = inhibitors of human sulfhydryl oxidase ALR. inhibition, % (no concentration beside the values). 3.8% of 290,000 active. purified ALR, DTT oxidation, H2O2 HRP-luminol luminescence;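 active = mean replicate inhibition above about 79%, with every replicate also reaching it, limit read from the data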
# Target sequence (P55789 whole entry, looked up): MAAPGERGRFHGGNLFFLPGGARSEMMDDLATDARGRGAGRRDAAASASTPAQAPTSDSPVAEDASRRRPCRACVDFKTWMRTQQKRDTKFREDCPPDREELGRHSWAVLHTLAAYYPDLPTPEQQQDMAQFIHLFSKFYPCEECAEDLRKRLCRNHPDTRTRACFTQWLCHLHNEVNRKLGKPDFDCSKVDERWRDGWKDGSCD
# Calb FLC = C. albicans growth modulation with fluconazole | 0.57% of 300,000 active | C. albicans CaCi-2 (fluconazole-resistant clinical isolate) + fluconazole, Alamar Blue growth, 48 h | growth inhibition, % (test concentration not listed);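 active = growth inhibition above about 58% in most replicates, limit read from the data, passing the limit was not always enough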;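 also: all wells also contain fluconazole at 8 µg/ml as a sub-toxic cotreatment; 0% = median of DMSO wells and 100% = median of geldanamycin control wells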
# UCH37 inh = human UCH37 deubiquitinating enzyme inhibition. Q9Y5K5. purified proteasome/UCH37, Ub-AMC cleavage fluorescence. 0.33% of 330,000 active. inhibition, % (test concentration not listed);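 active = mean inhibition over replicate wells above about 20%, limit read from the data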;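 also: 0% = compound-free wells with enzyme and 100% = wells lacking proteasome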
#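 Assay system: Proteasome-bound UCH37. Buffer or medium: pH 7.4 Tris-HCl (50 mM) with ovalbumin, ATP-MgCl2, DTT. Incubation: 30 min preincubation with enzyme, 25 min cleavage at room temperature. Measured by: fluorescence, ex 355 nm, em 460 nm. Read-out basis: percent inhibition. Control set: wells without proteasome as full block, compound-free enzyme plus substrate as uninhibited.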
# NALP3 yeast inh = inhibitors of NALP3 inflammasome in yeast. inhibition, % at 10 µM. Yeast reconstituted NLRP3/ASC/caspase-1, beta-gal luminescence, 24 h. 0.39% of 330,000 active;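 active = inhibition of 50% or more; inactive = inhibition below 50%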;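 also: plate controls were induced DMSO wells for no effect and uninduced yeast grown without galactose for full effect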
# NALP1 inh = blocks the NALP1 inflammasome reconstituted in yeast. S. cerevisiae NALP1/ASC/caspase-1 growth, X-gal OD620, 72 h. inhibition, % at 10 µM. 0.61% of 280,000 active. AID 2071; in the data active = inhibition mostly above about 24%, no sharp cut-off; inactive = mostly below about 32%
# PLA2 counter = inhibits human PLA2, flagging false ATG4B inhibitors; 66% of 1,600 active; purified PLA2, NBD-C6-HPC fluorescence, 45 min; inhibition, % at 8.33 µM; shares compounds with ATG4B inh; in the data active = inhibition above about 50%
# Target sequence (P04054 whole entry, looked up): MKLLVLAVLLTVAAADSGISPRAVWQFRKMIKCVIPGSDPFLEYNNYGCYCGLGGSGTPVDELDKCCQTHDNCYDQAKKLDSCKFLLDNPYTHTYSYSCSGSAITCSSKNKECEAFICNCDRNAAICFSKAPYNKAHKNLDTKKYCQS
# Active calls of the source: *; nt = no result shown. Compounds with a hit are over-represented: about 4.8% of the library has one in this group of screens.
SMILES,ATG4B inh,ALR H2O2 inh,Calb FLC,UCH37 inh,NALP3 yeast inh,NALP1 inh,PLA2 counter
Cc1nn(-c2ccccc2)c(Cl)c1/C=N/Nc1ccc(S(=O)(=O)Nc2ccccc2C(=O)O)cc1[N+](=O)[O-],66.5*,2.9,62.8,nt,10.7,-10.3,47.2
O=C(NN=C/C(Br)=C/c1ccccc1)c1cnccn1,nt,nt,nt,9.4,nt,nt,nt
N#Cc1c(NC(=O)Cn2c(=O)oc3ccccc32)oc(-c2ccccc2)c1-c1ccccc1,50.3*,5.2,-1.5,1.2,6.7,25.4,57.7*
Cc1cccc(Cc2cnc(NC(=O)c3ccc(C)o3)s2)c1,47.2*,0.6,1.0,0.0,24.1,3.2,62.8*
CCOC(=O)c1c(NC(=O)c2ccc(Br)o2)sc(C)c1CC,-9.9,5.7,2.2,-18.9,-0.5,1.6,nt
NC(=O)CSc1nnc(COc2ccccc2)n1CCc1ccccc1,53.5*,1.0,-16.9,0.5,3.3,-2.4,46.4
Cc1ccc(C(=O)N/N=C(/CC(=O)c2cccs2)C(F)(F)F)cc1,40.6*,62.2,1.0,nt,-3.4,7.8,28.0
Cc1ccc(C(=O)Oc2cccc(NC(=O)c3ccccc3)c2)cc1C,48.8*,-4.7,-14.0,2.5,34.0,21.6,59.0*
O=C(CSc1nnc(-c2ccc(Br)cc2)o1)Nc1cccc(C(=O)O)c1,-0.3,-7.2,2.3,-0.3,13.6,4.2,nt
Brc1ccc(-c2nnc3n2C2(CCCC2)Cc2ccccc2-3)o1,52.5*,nt,12.6,-0.9,33.3,-54.8,63.2*
COc1ccccc1Nc1cc2cc(Br)ccc2c(=O)[nH]1,65.9*,-18.9,-4.9,20.7*,23.9,nt,5.1
O=C1/C(=C/c2ccco2)SC(=S)N1c1cccnc1,8.1,nt,7.2,6.4,nt,-10.1,nt
COc1ccc(-c2oc3ccccc3c(=O)c2OC(=O)c2ccc(C)cc2)cc1,3.9,8.8,7.3,-13.5,2.1,11.0,nt
O=C(Nc1cc(C(=O)Nc2ccccc2C(=O)O)cc(C(=O)Nc2ccccc2C(=O)O)c1)c1ccccc1,67.9*,11.4,6.3,nt,1.4,5.9,84.2*
CC1Cc2ccccc2N1S(=O)(=O)c1cccc(C(=O)N2Cc3ccccc3CC2C(N)=O)c1 (configuration not stated),67.8*,-0.1,nt,5.8,4.6,nt,67.7*
CC(C)Cc1ccc(CN2CCCC(NC(=O)c3ccnn3C)C2)cc1 (configuration not stated),42.3*,-0.7,-16.9,2.9,11.5,8.3,49.2
CC(=NN=C(N)SC1CC(=O)N(c2ccc(Br)cc2)C1=O)c1cccs1 (configuration not stated),nt,nt,nt,6.5,nt,nt,nt
CC(=O)c1ccc(-n2c(CCC(=O)O)ccc2-c2cccs2)cc1,2.4,42.2,21.1,7.0,4.3,4.8,nt
CC1=C(C#N)C(=O)NC(=O)/C1=C\c1ccc(-c2ccc(C)cc2[N+](=O)[O-])o1,18.7,nt,4.1,10.4,nt,-0.9,nt
Cc1cccc(N2CCN(C(=S)NCc3ccco3)CC2)c1C,45.9*,3.3,6.8,1.0,20.3,42.7,4.0
O=C(Cn1nnc(N2CCCC2)n1)NN=Cc1ccc(Cl)cc1,nt,nt,nt,3.3,nt,nt,nt
CC(=NNc1ccc(S(=O)(=O)Nc2ccccc2)cc1[N+](=O)[O-])c1ccncc1,nt,nt,nt,5.8,nt,nt,nt
Cc1ccc2[nH]c(=O)c(CN(Cc3cccs3)Cc3nnnn3Cc3ccccc3)cc2c1,51.5*,-3.1,1.5,-1.2,29.7,1.6,65.5*
CC1(C)OC(=O)C(=CNCC(O)c2ccccc2)C(=O)O1 (configuration not stated),-9.6,-1.9,-10.9,0.6,10.8,15.3,nt
O=C(Oc1c(-c2ccccc2)oc2ccccc2c1=O)c1ccccc1,45.1*,-4.0,19.1,2.1,19.3,6.3,64.0*
O=CC1=C(N2CCOCC2)/C(=C\c2ccccc2)CC1,1.5,4.6,18.1,11.8,16.2,8.9,nt
c1ccc(-c2nc(NCC3CCCO3)c3ccccc3n2)nc1 (configuration not stated),-10.2,8.3,-38.7,-3.2,9.4,26.3,nt
O=c1c2ccccc2nc(SCc2cn3ccsc3n2)n1-c1ccccc1,60.0*,9.3,11.3,2.9,23.5,6.7,72.8*
CC#CC(=O)N1CCC(CCc2ccccc2)(C(=O)OCC)CC1,48.6*,-10.4,1.4,3.6,22.5,4.2,-1.6

# Source: PubChem
